Reference: ChEMBL document CHEMBL3227997, “Nucleosides. 110. Synthesis and antiherpes virus activity of some 2'-fluoro-2'-deoxyarabinofuranosylpyrimidine nucleosides” (J Med Chem, 1979)
Values after ≈ are worked out from the molar mass of the structure shown.

Tests used:
[1] = tested on: Human alphaherpesvirus 1; assay: Antiviral activity against HSV1 2931 infected in African green monkey Vero cells assessed as inhibition of virus replication at 10 ug/ml after 24 hrs relative to control; assay type: functional; conditions: Human alphaherpesvirus 1, 2931, Vero
Outline: (§1)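 Vero monolayers infected with HSV-1 strain 2931 at about 1 PFU/cell, adsorbed 2 h, then overlaid with maintenance medium containing drug. Supernatants harvested 24 h later and titered on Vero monolayers.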

[2] = Cytotoxicity against mouse L5178Y cells assessed as growth inhibition after 96 hrs; assay type: cell-based; conditions: read-out: ID50
Outline: (§2)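 Mouse leukemic lines grown in McCoy's medium with 15% fetal calf serum, starting at 40 000–60 000 cells/mL. Nucleoside added from a 50-fold concentrate; triplicate loosely capped tubes held at 37 °C in 5% CO2 for 96 h, controls reaching ~10^6 cells/mL. Cells counted electronically; percent growth inhibition calculated and the concentration for 50% inhibition reported.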

[3] = tested on: Human alphaherpesvirus 1; assay: Antiviral activity against HSV1 2931 infected in African green monkey Vero cells assessed as inhibition of virus replication at 100 ug/ml after 24 hrs relative to control; assay type: functional; conditions: Human alphaherpesvirus 1, 2931, Vero; outline: as §1
[4] = tested on: Human alphaherpesvirus 1; assay: Antiviral activity against HSV1 2931 infected in African green monkey Vero cells assessed as inhibition of virus replication at 0.01 ug/ml after 24 hrs relative to control; assay type: functional; conditions: Human alphaherpesvirus 1, 2931, Vero; outline: as §1
[5] = tested on: Human alphaherpesvirus 1; assay: Antiviral activity against HSV1 2931 infected in African green monkey Vero cells assessed as inhibition of virus replication at 0.1 ug/ml after 24 hrs relative to control; assay type: functional; conditions: Human alphaherpesvirus 1, 2931, Vero; outline: as §1
[6] = tested on: Human alphaherpesvirus 1; assay: Antiviral activity against HSV1 2931 infected in African green monkey Vero cells assessed as inhibition of virus replication at 1 ug/ml after 24 hrs relative to control; assay type: functional; conditions: Human alphaherpesvirus 1, 2931, Vero; outline: as §1
[7] = Cytotoxicity against mouse P815 cells assessed as growth inhibition after 96 hrs; assay type: cell-based; conditions: read-out: ID50; outline: as §2
[8] = tested on: Human alphaherpesvirus 1; assay: Potency index, ratio of compound activity to vidarabine activity against HSV1 2931; assay type: functional

| SMILES | inhibition at 10 µg/mL [1] [%] | GI50 at 96 h [2] [µg/mL] | inhibition at 100 µg/mL [3] [%] | inhibition at 0.01 µg/mL [4] [%] | inhibition at 0.1 µg/mL [5] [%] | inhibition at 1 µg/mL [6] [%] | GI50 at 96 h [7] [µg/mL] | Ratio [8] |
| --- | --- | --- | --- | --- | --- | --- | --- | --- |
| Cc1cn([C@@H]2O[C@H](CO)[C@@H](O)[C@@H]2O)c(=O)[nH]c1=O | 100 | > 100 | 100 | < 90 | < 90 | > 90 | 13 (≈ 50.3 µM) | – |
| Nc1nc(=O)n([C@@H]2O[C@H](CO)[C@@H](O)[C@@H]2F)cc1Br | 100 | 10 (≈ 30.9 µM) | – | < 90 | > 90 | > 99 | > 10 | – |
| Nc1ccn([C@@H]2O[C@H](CO)[C@@H](O)[C@@H]2F)c(=O)n1 | > 99.9 | 0.05 (≈ 0.204 µM) | > 100 | < 90 | > 90 | > 90 | 0.05 (≈ 0.204 µM) | – |
| Nc1nc(=O)n([C@@H]2O[C@H](CO)[C@@H](O)[C@@H]2F)cc1F | > 99.9 | 0.5 (≈ 1.9 µM) | – | < 90 | > 90 | > 99 | 0.4 (≈ 1.52 µM) | – |
| Nc1nc(=O)n([C@@H]2O[C@H](CO)[C@@H](O)[C@@H]2F)cc1Cl | > 99.9 | 1.4 (≈ 5.01 µM) | – | < 90 | < 90 | < 90 | 1 (≈ 3.58 µM) | – |
| Cl.Nc1nc(=O)n([C@@H]2O[C@H](CO)[C@@H](O)[C@@H]2F)cc1I | 100 | 48 | 100 | > 90 | > 99 | > 100 | 14 | 1000 |
| O=c1ccn([C@@H]2O[C@H](CO)[C@@H](O)[C@@H]2F)c(=O)[nH]1 | > 99 | > 10 | – | < 90 | < 90 | > 99 | > 10 | – |
| O=c1[nH]c(=O)n([C@@H]2O[C@H](CO)[C@@H](O)[C@@H]2F)cc1F | 100 | 1 (≈ 3.79 µM) | – | < 90 | > 99 | > 100 | 0.7 (≈ 2.65 µM) | – |
| O=c1[nH]c(=O)n([C@@H]2O[C@H](CO)[C@@H](O)[C@@H]2F)cc1Cl | > 100 | 1.4 (≈ 4.99 µM) | – | < 90 | < 90 | < 90 | 3.4 (≈ 12.1 µM) | – |
| O=c1[nH]c(=O)n([C@@H]2O[C@H](CO)[C@@H](O)[C@@H]2F)cc1Br | > 100 | 0.9 (≈ 2.77 µM) | – | < 90 | < 90 | > 99 | 1.6 (≈ 4.92 µM) | – |
| Nc1nc(=O)n([C@@H]2O[C@H](CO)[C@@H](O)[C@@H]2O)cc1I | > 100 | 0.2 (≈ 0.542 µM) | – | < 90 | < 90 | > 90 | 0.08 (≈ 0.217 µM) | – |
| O=c1[nH]c(=O)n([C@@H]2O[C@H](CO)[C@@H](O)[C@@H]2O)cc1I | > 90 | 30 (≈ 81.1 µM) | > 100 | < 90 | < 90 | < 90 | 16 (≈ 43.2 µM) | – |
| Cc1cn([C@@H]2O[C@H](CO)[C@@H](O)[C@@H]2F)c(=O)[nH]c1=O [5-METHYL-2'-FLUOROARAURACIL] | 100 | 1.6 (≈ 6.15 µM) | – | < 90 | > 90 | > 99.9 | 1.9 (≈ 7.3 µM) | – |
| Nc1ccn([C@@H]2O[C@H](CO)[C@@H](O)[C@@H]2O)c(=O)n1 [CYTARABINE] | > 100 | 0.02 (≈ 0.0822 µM) | > 100 | < 90 | < 90 | > 90 | 0.02 (≈ 0.0822 µM) | – |
| O=c1[nH]c(=O)n([C@@H]2O[C@H](CO)[C@@H](O)[C@@H]2F)cc1I [FIALURIDINE] | > 100 | 0.9 (≈ 2.42 µM) | – | < 90 | > 90 | > 99.9 | 0.8 (≈ 2.15 µM) | – |
| Nc1nc(=O)n([C@H]2C[C@H](O)[C@@H](CO)O2)cc1I [IBACITABINE] | > 99.9 | > 100 | – | < 90 | < 90 | > 90 | > 100 | – |
| O=c1[nH]c(=O)n([C@H]2C[C@H](O)[C@@H](CO)O2)cc1I [IDOXURIDINE] | > 90 | 4.2 (≈ 11.9 µM) | 100 | < 90 | < 90 | < 90 | 0.9 (≈ 2.54 µM) | – |
